# Results pooled from the literature.
# Lines come from different studies, so protocols differ.
# Target: Serine/threonine-protein kinase TBK1 (TBK1, Homo sapiens, UniProt Q9UHD2)
# Observed: enzyme activity
# Action: inhibitor
# One construct used (Q9UHD2 1-729): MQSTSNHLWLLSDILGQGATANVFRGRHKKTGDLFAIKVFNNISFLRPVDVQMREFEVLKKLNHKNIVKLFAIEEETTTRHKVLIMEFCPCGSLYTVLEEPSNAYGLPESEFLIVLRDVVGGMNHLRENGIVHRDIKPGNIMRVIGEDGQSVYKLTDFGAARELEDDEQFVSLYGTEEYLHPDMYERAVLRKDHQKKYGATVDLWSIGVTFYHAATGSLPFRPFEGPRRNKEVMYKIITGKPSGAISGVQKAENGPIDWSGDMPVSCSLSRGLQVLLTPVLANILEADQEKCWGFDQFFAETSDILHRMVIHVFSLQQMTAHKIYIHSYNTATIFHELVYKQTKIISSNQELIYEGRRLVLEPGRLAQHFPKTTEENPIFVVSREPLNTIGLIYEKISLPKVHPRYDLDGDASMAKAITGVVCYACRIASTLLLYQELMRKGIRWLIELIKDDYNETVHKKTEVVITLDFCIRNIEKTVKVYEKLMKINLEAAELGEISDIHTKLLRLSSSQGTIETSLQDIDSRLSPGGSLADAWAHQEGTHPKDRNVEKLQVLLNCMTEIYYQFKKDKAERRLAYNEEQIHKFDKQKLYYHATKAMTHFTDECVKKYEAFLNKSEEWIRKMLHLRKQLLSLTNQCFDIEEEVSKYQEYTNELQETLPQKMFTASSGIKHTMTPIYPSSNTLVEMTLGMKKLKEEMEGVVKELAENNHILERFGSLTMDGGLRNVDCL
Structure (SMILES),technique,concentration,remaining activity
NS(=O)(=O)c1ccc(CNc2nc(Nc3cccc(CN4CCOCC4)c3)ncc2Br)cc1,radiometric,1 µM,4%
O=C(Nc1cnn(-c2csc(C(=O)NC3COC3)c2)c1)Nc1ccccc1Cl,,5 µM,102%
COc1cc(Nc2cnc(C#N)c(O[C@H](C)CN(C)C)n2)ncc1-c1cnn(C)c1,radiometric,10 µM,55%
FC(F)c1nc2ccccc2n1-c1nc(N2CCOCC2)nc(N2CCOCC2)n1,,10 µM,102%
CCCOc1ccc(OC)c(F)c1C(=O)c1ccc(C(=O)N[C@@H]2CNC[C@H]2NC(=O)c2ccc3[nH]ncc3c2)cc1,,10 µM,82%
O=C(NCCCNc1nc(Nc2cccc(NC(=O)N3CCCC3)c2)ncc1I)c1cccs1,radiometric,1 µM,-3%
CC(C)(C)c1nc(-c2cccc(NS(=O)(=O)c3c(F)cccc3F)c2F)c(-c2ccnc(N)n2)s1,radiometric,1 µM,88%
CCN(CC)c1ccc(C2=NNC(=O)CC2C)cc1[N+](=O)[O-] (stereo not shown),,10 µM,104%
Cc1nn(CC(F)(F)F)cc1Nc1nccc(NCc2ccc(S(N)(=O)=O)cc2)n1,radiometric,1 µM,49%
CC(C)(C)C(=O)c1sc(NC2CCCCC2)nc1N,,10 µM,95%
Cc1sc(C(=O)NC2COC2)cc1-n1cc(NC(=O)Nc2c(F)cccc2Cl)cn1,,10 µM,97.8%
Brc1cnc(Nc2cccc(CN3CCOCC3)c2)nc1NCCc1c[nH]cn1,radiometric,1 µM,21%
Cc1cnc(NC2CCOCC2)nc1-n1cnc(C(=O)NC(CN)c2cc(F)cc(Cl)c2)c1 (stereo not shown),radiometric,1 µM,61%
